# Assay results reported in ChEMBL document CHEMBL5724801, “EUbOPEN Chemogenomics Library - Multiplex” (2024).
# “And” between values parts separate entries of the source, which are not always exact repeats. Identical values can stand only once.
# How the values were obtained:
# Format in all cases: toxicity, cell-based
# [1] = tested on: Fibroblast; assay: Multiplex assay against human fibroblast
# In short: (§1)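 Imaging took place on a CQ1 microscope at 37°C and 5% CO2 once compound had been added to live cells stained at seeding with Hoechst33342, BioTracker Green Microtubule Cytoskeleton Dye, MitoTracker Red and Annexin V Alexa Fluor 680. CellPathfinder machine-learning gating classed cells as Hoechst high-intensity objects or normal cells, classed normal cells as having healthy, pyknosed or fragmented nuclei, and classed pyknosed cells as mitotic or apoptotic. Tubulin, mitochondrial-mass and membrane-permeability phenotypes are per cents of the healthy-nucleus cells.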
# [2] = tested on: HEK-293T; assay: Multiplex assay against HEK293T; conditions: human; in short: as §1
# [3] = tested on: U2OS; assay: Multiplex assay against U2OS; conditions: human; in short: as §1
# [4] = 12 h, 1 µM, compound concentration 1 uM
# [5] = 12 h, 10 µM, compound concentration 10 uM
# [6] = 24 h, 1 µM, compound concentration 1 uM
# [7] = 24 h, 10 µM, compound concentration 10 uM
# [8] = 48 h, 1 µM, compound concentration 1 uM
# [9] = 48 h, 10 µM, compound concentration 10 uM
compound,measurement,setting,value
Cl.N=C(N)NC(=O)Cc1c(Cl)cccc1Cl [GUANFACINE HYDROCHLORIDE],Population Apoptotic (%),[1]; [4],44% and 28%
same,Population Fragmented Nuclei (%),[1]; [4],20% and 23%
same,Population Healthy Nuclei (%),[1]; [4],62% and 45%
same,Population Hoechst High Intensity Objects (%),[1]; [4],2%
same,Population Membrane Permeable-Phenotype (%),[1]; [4],0% and 3%
same,Population Mitochondria Different-Phenotype (%),[1]; [4],4% and 7%
same,Population Mitotic Cells (%),[1]; [4],55% and 71%
same,Population Normal (%),[1]; [4],97%
same,Population Pyknosed Nuclei (%),[1]; [4],16% and 31%
same,Population Tubulin-Different-Phenotype (%),[1]; [4],32% and 46%
same,Total Cell Count,[1]; [4],167 and 149
same,Population Apoptotic (%),[1]; [5],66% and 35%
same,Population Fragmented Nuclei (%),[1]; [5],16% and 22%
same,Population Healthy Nuclei (%),[1]; [5],68% and 47%
same,Population Hoechst High Intensity Objects (%),[1]; [5],0% and 10%
same,Population Membrane Permeable-Phenotype (%),[1]; [5],1% and 5%
same,Population Mitochondria Different-Phenotype (%),[1]; [5],5%
same,Population Mitotic Cells (%),[1]; [5],33% and 64%
same,Population Normal (%),[1]; [5],99% and 89%
same,Population Pyknosed Nuclei (%),[1]; [5],15% and 29%
same,Population Tubulin-Different-Phenotype (%),[1]; [5],24% and 46%
same,Total Cell Count,[1]; [5],139 and 127
same,Population Apoptotic (%),[1]; [6],58% and 45%
same,Population Fragmented Nuclei (%),[1]; [6],22% and 23%
same,Population Healthy Nuclei (%),[1]; [6],62% and 46%
same,Population Hoechst High Intensity Objects (%),[1]; [6],1% and 6%
same,Population Membrane Permeable-Phenotype (%),[1]; [6],0% and 12%
same,Population Mitochondria Different-Phenotype (%),[1]; [6],5% and 8%
same,Population Mitotic Cells (%),[1]; [6],41% and 54%
same,Population Normal (%),[1]; [6],98% and 93%
same,Population Pyknosed Nuclei (%),[1]; [6],14% and 30%
same,Population Tubulin-Different-Phenotype (%),[1]; [6],26% and 50%
same,Total Cell Count,[1]; [6],169 and 130
same,Population Apoptotic (%),[1]; [7],63% and 25%
same,Population Fragmented Nuclei (%),[1]; [7],17% and 26%
same,Population Healthy Nuclei (%),[1]; [7],68% and 55%
same,Population Hoechst High Intensity Objects (%),[1]; [7],1% and 4%
same,Population Membrane Permeable-Phenotype (%),[1]; [7],0% and 13%
same,Population Mitochondria Different-Phenotype (%),[1]; [7],4% and 3%
same,Population Mitotic Cells (%),[1]; [7],36% and 75%
same,Population Normal (%),[1]; [7],98% and 95%
same,Population Pyknosed Nuclei (%),[1]; [7],14% and 18%
same,Total Cell Count,[1]; [7],137 and 114
same,Population Apoptotic (%),[1]; [8],61% and 50%
same,Population Fragmented Nuclei (%),[1]; [8],25% and 33%
same,Population Healthy Nuclei (%),[1]; [8],63% and 45%
same,Population Hoechst High Intensity Objects (%),[1]; [8],1% and 3%
same,Population Membrane Permeable-Phenotype (%),[1]; [8],0% and 4%
same,Population Mitochondria Different-Phenotype (%),[1]; [8],6% and 11%
same,Population Mitotic Cells (%),[1]; [8],38% and 50%
same,Population Normal (%),[1]; [8],98% and 96%
same,Population Pyknosed Nuclei (%),[1]; [8],11% and 21%
same,Population Tubulin-Different-Phenotype (%),[1]; [8],32% and 57%
same,Total Cell Count,[1]; [8],162 and 145
same,Population Apoptotic (%),[1]; [9],66% and 45%
same,Population Fragmented Nuclei (%),[1]; [9],22% and 39%
same,Population Healthy Nuclei (%),[1]; [9],67% and 41%
same,Population Hoechst High Intensity Objects (%),[1]; [9],1% and 6%
same,Population Membrane Permeable-Phenotype (%),[1]; [9],1% and 8%
same,Population Mitochondria Different-Phenotype (%),[1]; [9],6% and 2%
same,Population Mitotic Cells (%),[1]; [9],33% and 54%
same,Population Normal (%),[1]; [9],98% and 93%
same,Population Pyknosed Nuclei (%),[1]; [9],10% and 19%
same,Population Tubulin-Different-Phenotype (%),[1]; [9],24% and 67%
same,Total Cell Count,[1]; [9],142 and 120
same,Population Apoptotic (%),[2]; [4],29% and 47%
same,Population Fragmented Nuclei (%),[2]; [4],3% and 5%
same,Population Healthy Nuclei (%),[2]; [4],84% and 76%
same,Population Hoechst High Intensity Objects (%),[2]; [4],7% and 12%
same,Population Membrane Permeable-Phenotype (%),[2]; [4],0%
same,Population Mitochondria Different-Phenotype (%),[2]; [4],46% and 67%
same,Population Mitotic Cells (%),[2]; [4],70% and 52%
same,Population Normal (%),[2]; [4],92% and 87%
same,Population Pyknosed Nuclei (%),[2]; [4],11% and 17%
same,Population Tubulin-Different-Phenotype (%),[2]; [4],31%
same,Total Cell Count,[2]; [4],384 and 289
same,Population Apoptotic (%),[2]; [5],52% and 34%
same,Population Fragmented Nuclei (%),[2]; [5],12% and 8%
same,Population Healthy Nuclei (%),[2]; [5],67% and 77%
same,Population Hoechst High Intensity Objects (%),[2]; [5],7% and 10%
same,Population Membrane Permeable-Phenotype (%),[2]; [5],0%
same,Population Mitochondria Different-Phenotype (%),[2]; [5],61% and 69%
same,Population Mitotic Cells (%),[2]; [5],47% and 65%
same,Population Normal (%),[2]; [5],92% and 89%
same,Population Pyknosed Nuclei (%),[2]; [5],20% and 14%
same,Population Tubulin-Different-Phenotype (%),[2]; [5],43% and 38%
same,Total Cell Count,[2]; [5],296 and 365
same,Population Apoptotic (%),[2]; [6],36% and 50%
same,Population Fragmented Nuclei (%),[2]; [6],8% and 4%
same,Population Healthy Nuclei (%),[2]; [6],80% and 83%
same,Population Hoechst High Intensity Objects (%),[2]; [6],4% and 10%
same,Population Membrane Permeable-Phenotype (%),[2]; [6],0%
same,Population Mitochondria Different-Phenotype (%),[2]; [6],27% and 42%
same,Population Mitotic Cells (%),[2]; [6],63% and 50%
same,Population Normal (%),[2]; [6],95% and 89%
same,Population Pyknosed Nuclei (%),[2]; [6],11%
same,Population Tubulin-Different-Phenotype (%),[2]; [6],21% and 19%
same,Total Cell Count,[2]; [6],493 and 344
same,Population Apoptotic (%),[2]; [7],46% and 36%
same,Population Fragmented Nuclei (%),[2]; [7],11% and 6%
same,Population Healthy Nuclei (%),[2]; [7],75% and 83%
same,Population Hoechst High Intensity Objects (%),[2]; [7],7% and 9%
same,Population Membrane Permeable-Phenotype (%),[2]; [7],0%
same,Population Mitochondria Different-Phenotype (%),[2]; [7],48% and 50%
same,Population Mitotic Cells (%),[2]; [7],53% and 63%
same,Population Normal (%),[2]; [7],92% and 90%
same,Population Pyknosed Nuclei (%),[2]; [7],12% and 10%
same,Population Tubulin-Different-Phenotype (%),[2]; [7],39% and 27%
same,Total Cell Count,[2]; [7],343 and 454
same,Population Apoptotic (%),[2]; [8],15% and 34%
same,Population Fragmented Nuclei (%),[2]; [8],15% and 10%
same,Population Healthy Nuclei (%),[2]; [8],78% and 79%
same,Population Hoechst High Intensity Objects (%),[2]; [8],2% and 7%
same,Population Membrane Permeable-Phenotype (%),[2]; [8],1% and 0%
same,Population Mitochondria Different-Phenotype (%),[2]; [8],22% and 32%
same,Population Mitotic Cells (%),[2]; [8],84% and 65%
same,Population Normal (%),[2]; [8],97% and 92%
same,Population Pyknosed Nuclei (%),[2]; [8],6% and 9%
same,Population Tubulin-Different-Phenotype (%),[2]; [8],21% and 14%
same,Total Cell Count,[2]; [8],680 and 560
same,Population Apoptotic (%),[2]; [9],47% and 50%
same,Population Fragmented Nuclei (%),[2]; [9],17% and 12%
same,Population Healthy Nuclei (%),[2]; [9],73% and 80%
same,Population Hoechst High Intensity Objects (%),[2]; [9],6% and 10%
same,Population Membrane Permeable-Phenotype (%),[2]; [9],0%
same,Population Mitochondria Different-Phenotype (%),[2]; [9],31% and 33%
same,Population Mitotic Cells (%),[2]; [9],52% and 50%
same,Population Normal (%),[2]; [9],93% and 89%
same,Population Pyknosed Nuclei (%),[2]; [9],9% and 6%
same,Population Tubulin-Different-Phenotype (%),[2]; [9],14% and 20%
same,Total Cell Count,[2]; [9],421 and 612
same,Population Apoptotic (%),[3]; [4],80% and 100%
same,Population Fragmented Nuclei (%),[3]; [4],28% and 20%
same,Population Healthy Nuclei (%),[3]; [4],55% and 72%
same,Population Hoechst High Intensity Objects (%),[3]; [4],4% and 2%
same,Population Membrane Permeable-Phenotype (%),[3]; [4],5% and 8%
same,Population Mitochondria Different-Phenotype (%),[3]; [4],1% and 2%
same,Population Mitotic Cells (%),[3]; [4],19% and 0%
same,Population Normal (%),[3]; [4],95% and 97%
same,Population Pyknosed Nuclei (%),[3]; [4],16% and 7%
same,Population Tubulin-Different-Phenotype (%),[3]; [4],2% and 6%
same,Total Cell Count,[3]; [4],165 and 129
same,Population Apoptotic (%),[3]; [5],87% and 77%
same,Population Fragmented Nuclei (%),[3]; [5],27% and 18%
same,Population Healthy Nuclei (%),[3]; [5],61% and 74%
same,Population Hoechst High Intensity Objects (%),[3]; [5],1%
same,Population Membrane Permeable-Phenotype (%),[3]; [5],10% and 12%
same,Population Mitochondria Different-Phenotype (%),[3]; [5],3% and 7%
same,Population Mitotic Cells (%),[3]; [5],12% and 22%
same,Population Normal (%),[3]; [5],98%
same,Population Pyknosed Nuclei (%),[3]; [5],11% and 7%
same,Population Tubulin-Different-Phenotype (%),[3]; [5],7% and 10%
same,Total Cell Count,[3]; [5],280 and 130
same,Population Apoptotic (%),[3]; [6],75% and 83%
same,Population Fragmented Nuclei (%),[3]; [6],32% and 18%
same,Population Healthy Nuclei (%),[3]; [6],56% and 74%
same,Population Hoechst High Intensity Objects (%),[3]; [6],3% and 0%
same,Population Membrane Permeable-Phenotype (%),[3]; [6],5% and 8%
same,Population Mitochondria Different-Phenotype (%),[3]; [6],3% and 4%
same,Population Mitotic Cells (%),[3]; [6],25% and 16%
same,Population Normal (%),[3]; [6],96% and 99%
same,Population Pyknosed Nuclei (%),[3]; [6],10% and 7%
same,Population Tubulin-Different-Phenotype (%),[3]; [6],2% and 5%
same,Total Cell Count,[3]; [6],194 and 160
same,Population Apoptotic (%),[3]; [7],84% and 83%
same,Population Fragmented Nuclei (%),[3]; [7],25% and 15%
same,Population Healthy Nuclei (%),[3]; [7],64% and 76%
same,Population Hoechst High Intensity Objects (%),[3]; [7],0% and 2%
same,Population Membrane Permeable-Phenotype (%),[3]; [7],9% and 10%
same,Population Mitochondria Different-Phenotype (%),[3]; [7],2% and 4%
same,Population Mitotic Cells (%),[3]; [7],15% and 16%
same,Population Normal (%),[3]; [7],99% and 97%
same,Population Pyknosed Nuclei (%),[3]; [7],9% and 7%
same,Population Tubulin-Different-Phenotype (%),[3]; [7],4% and 5%
same,Total Cell Count,[3]; [7],326 and 160
same,Population Apoptotic (%),[3]; [8],89% and 90%
same,Population Fragmented Nuclei (%),[3]; [8],28% and 16%
same,Population Healthy Nuclei (%),[3]; [8],60% and 73%
same,Population Hoechst High Intensity Objects (%),[3]; [8],2% and 3%
same,Population Membrane Permeable-Phenotype (%),[3]; [8],4% and 8%
same,Population Mitochondria Different-Phenotype (%),[3]; [8],3% and 4%
same,Population Mitotic Cells (%),[3]; [8],10% and 9%
same,Population Normal (%),[3]; [8],97% and 96%
same,Population Pyknosed Nuclei (%),[3]; [8],10%
same,Population Tubulin-Different-Phenotype (%),[3]; [8],3% and 6%
same,Total Cell Count,[3]; [8],262 and 217
same,Population Apoptotic (%),[3]; [9],90% and 95%
same,Population Fragmented Nuclei (%),[3]; [9],21% and 14%
same,Population Healthy Nuclei (%),[3]; [9],68% and 74%
same,Population Hoechst High Intensity Objects (%),[3]; [9],2% and 1%
same,Population Membrane Permeable-Phenotype (%),[3]; [9],8% and 10%
same,Population Mitochondria Different-Phenotype (%),[3]; [9],3% and 1%
same,Population Mitotic Cells (%),[3]; [9],9% and 4%
same,Population Normal (%),[3]; [9],97% and 98%
same,Population Pyknosed Nuclei (%),[3]; [9],10% and 11%
same,Population Tubulin-Different-Phenotype (%),[3]; [9],4% and 3%
same,Total Cell Count,[3]; [9],440 and 213
